The text below walks through data of ChEMBL document CHEMBL1150314, “Design and synthesis of N-alkyl oxindolylidene acetic acids as a new class of potent Cdc25A inhibitors” (Bioorg Med Chem Lett, 2008).

In general, IC50 refers to the concentration at which inhibition is half-maximal.

The target of the experiment is T1, M-phase inducer phosphatase 1 (Homo sapiens, UniProt P30304).
T1 sequence (P30304 whole entry): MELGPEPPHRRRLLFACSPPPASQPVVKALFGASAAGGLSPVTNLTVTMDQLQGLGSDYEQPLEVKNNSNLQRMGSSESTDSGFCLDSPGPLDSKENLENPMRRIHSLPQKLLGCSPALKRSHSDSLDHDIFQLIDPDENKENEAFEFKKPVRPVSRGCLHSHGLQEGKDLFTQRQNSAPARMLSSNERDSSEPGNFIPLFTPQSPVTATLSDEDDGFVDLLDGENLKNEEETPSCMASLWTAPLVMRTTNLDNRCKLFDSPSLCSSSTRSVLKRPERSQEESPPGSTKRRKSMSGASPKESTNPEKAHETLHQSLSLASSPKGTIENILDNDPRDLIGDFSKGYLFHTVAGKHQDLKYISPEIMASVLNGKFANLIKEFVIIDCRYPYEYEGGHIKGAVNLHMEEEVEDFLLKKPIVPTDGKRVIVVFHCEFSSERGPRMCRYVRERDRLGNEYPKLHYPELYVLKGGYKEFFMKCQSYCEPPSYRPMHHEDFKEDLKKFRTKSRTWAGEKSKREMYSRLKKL
In words: Inhibition of human Cdc25A phosphatase activity. A digest of the protocol: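 Recombinant human Cdc25A catalytic domain; phosphatase activity measured by dephosphorylation of 40 μM O-methylfluorescein monophosphate in 50 mM Tris–HCl pH 8.0, 100 mM NaCl, 1 mM dithiothreitol. IC50 taken as mean of two–five experiments, with standard deviation reported.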
Regarding `CCCCCCCCCCCCN1C(=O)C(=O)c2ccccc21`, the IC50 turned out to be 15 µM.
Regarding `CC(C)CCC[C@@H](C)[C@H]1CCC2/C(=C/C(=O)O)CCC[C@@]21C` (stereo not given in full), half-maximal inhibition (IC50) required 12 µM.
`O=C(O)/C=C1/C(=O)N(CCCc2ccccc2)c2ccccc21`: the IC50 was > 100 µM.
Turning to `CCCCCCN1C(=O)/C(=C\C(=O)O)c2ccccc21`, the IC50 was > 100 µM.
With `CCCCCCCCCCN1C(=O)/C(=C\C(=O)O)c2ccccc21`, the IC50 was 12 µM.
The value for `CCCCCCCCCCCCN1C(=O)/C(=C\C(=O)O)c2ccccc21` was 2.9 µM; that for `CCCCCCCCCCCCCCN1C(=O)/C(=C\C(=O)O)c2ccccc21` was 1.7 µM.
`CCCCCCCCCCCCN1C(=O)/C(=C/C(=O)OC)c2ccccc21` yielded a half-inhibitory concentration (IC50) of 37 µM.
`CCCCCCCCCCCCN1C(=O)C(CC(=O)O)c2ccccc21` (stereo not given) yielded an IC50 of 50 µM.
As to `CCCCCCCCCCCCN1C(=O)/C(=N/O)c2ccccc21`, the IC50 amounted to 33 µM.
As to `CCOCCOCCOCCN1C(=O)/C(=C/C(=O)O)c2ccccc21`, the IC50 was > 100 µM.
The compound `CCCCCCCCCCN1C(=O)/C(=C/C(=O)O)c2ccccc21` showed an IC50 of 13 µM.
Regarding `CCCCCCCCCCCCN1C(=O)/C(=C/C(=O)O)c2ccccc21`, inhibition was half-maximal at 2.6 µM (IC50).
Next, `CCCCCCCCCCCCCCN1C(=O)/C(=C/C(=O)O)c2ccccc21`: 2.3 µM; `CCCCCCN1C(=O)/C(=C/C(=O)O)c2ccccc21`: > 100 µM; `CCCCCCCCCCCCCCCCN1C(=O)/C(=C/C(=O)O)c2ccccc21`: 1.9 µM.
Next, `CCCCCCCCN1C(=O)/C(=C\C(=O)O)c2ccccc21`: 39 µM; `CCCCCCCCCCCCCCCCN1C(=O)/C(=C\C(=O)O)c2ccccc21`: 1.6 µM; `CCCCCCCCCCCCn1cc(CC(=O)O)c2ccccc21`: 8 µM.
Turning to `CCCCCCCCN1C(=O)/C(=C/C(=O)O)c2ccccc21`, 78 µM corresponded to half-maximal inhibition (IC50). This IC50 is about 9.8-fold higher than that of the compound before.
